Scp1 inh: inhibitors of human Scp-1 phosphatase; Q9GZU7; Recombinant Scp1, phosphopeptide, malachite green phosphate absorbance; inhibition, % at 20 µM; actives 0.88% (n = 340,000); AID 493091;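 active = inhibition above about 50% at 20 µM, limit read from the data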;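 note: plate controls were DMSO wells with enzyme for no effect and wells lacking enzyme for full effect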
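Assay system: SCP-1 catalytic fragment, aa 76-261 | Buffer or medium: Tris acetate buffer pH 5.5 with MgCl2 and Tween-20 | Compound: One concentration, 20 µM, with 1.0% DMSO | Also added: Phospho 17-mer peptide substrate | Signal: Absorbance at 630 nm | Incubation: 45 min enzyme reaction at room temperature | Measure: % inhibition of SCP-1 phosphate liberation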
DNMT1 inh: blocks human DNA methyltransferase DNMT1; P26358; actives 0.83% (n = 360,000); DNMT1 molecular beacon, Hinp1I cleavage, fluorescence; AID 588458; inhibition (reported as % activation of signal), % at 10 µM; in the data active = inhibition above about 50%
UBC9 SUMO inh: inhibitors of human SUMOylation (UBC9); P63279; HTRF SUMOylation assay, SAE1/SAE2 + UBC9, in vitro; inhibition, % at 35 µM; actives 0.36% (n = 290,000); AID 2006; in the data active = inhibition above about 50%, passing the limit was not always enough
STEP block: inhibitors of human striatal-enriched phosphatase STEP; recombinant STEP, OMFP fluorogenic substrate, fluorescence; inhibition, % at 20 µM; actives 0.25% (n = 360,000);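 active = inhibition at 20 µM, scaled per plate between control wells, above about 37%, limit read from the data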;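 note: 0% = DMSO with enzyme and substrate and 100% = substrate only without enzyme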
Target sequence (P54829 whole entry, looked up): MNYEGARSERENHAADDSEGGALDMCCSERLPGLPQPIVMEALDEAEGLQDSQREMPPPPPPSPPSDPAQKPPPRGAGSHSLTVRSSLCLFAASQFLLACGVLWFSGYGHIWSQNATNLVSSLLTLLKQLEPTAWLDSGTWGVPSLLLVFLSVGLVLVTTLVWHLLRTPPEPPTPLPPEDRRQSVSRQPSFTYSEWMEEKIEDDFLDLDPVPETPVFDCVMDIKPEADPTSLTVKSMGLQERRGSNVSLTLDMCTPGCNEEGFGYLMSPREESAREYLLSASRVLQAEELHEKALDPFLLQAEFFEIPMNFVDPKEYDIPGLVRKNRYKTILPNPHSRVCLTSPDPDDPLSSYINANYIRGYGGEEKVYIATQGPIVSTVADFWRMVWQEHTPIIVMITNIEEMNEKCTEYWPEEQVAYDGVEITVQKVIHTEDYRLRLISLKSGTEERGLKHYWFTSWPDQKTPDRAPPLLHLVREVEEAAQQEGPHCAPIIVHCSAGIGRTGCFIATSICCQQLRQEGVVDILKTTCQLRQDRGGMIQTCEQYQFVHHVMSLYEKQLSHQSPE
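Material: STEP (striatal-enriched tyrosine phosphatase) enzyme, cell-free; Compound dosing: 20 µM single dose in 1% DMSO; Technique: fluorescence read at 480 nm ex / 540 nm em; Times: reaction 20 min, ambient temperature; Medium: 50 mM Bis-Tris pH 6.0 with 2.5 mM DTT and 0.005% Tween 20; Also added: OMFP at 25 µM.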
SUMO1-SIM PPI: modulators of human SUMO1-mediated protein-protein interactions; inhibition, % at 20 µM; SUMO1 binding to a labelled peptide, TR-FRET, 1 h; P63165; actives 0.33% (n = 360,000); in the data active = inhibition above about 37%
Target sequence (P63165 whole entry, looked up): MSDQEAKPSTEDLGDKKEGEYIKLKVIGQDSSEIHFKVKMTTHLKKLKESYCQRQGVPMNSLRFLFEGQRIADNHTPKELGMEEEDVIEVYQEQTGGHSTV
LMPTP inh: LMPTP (human) inhibition. P24666. recombinant LMPTP-A, OMFP fluorogenic substrate, fluorescence intensity. inhibition, % at 20 µM. actives 0.22% (n = 360,000);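 active = compounds that cut the enzyme signal by at least half of the control window in the single-dose screen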;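 note: plate controls were DMSO wells with enzyme plus substrate for no effect and substrate without enzyme for full effect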
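Material: LMPTP-A; amount: 0.625 nM enzyme; doses: single 20 µM dose; times: reaction 50 min, room temperature, dark; technique: fluorescence intensity of OMFP turnover product; benchmarks: no-enzyme and uninhibited controls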
Scp1 confirm: confirmation of human Scp-1 phosphatase inhibitors | recombinant SCP-1 catalytic domain, phosphate release, malachite green absorbance | shares compounds with Scp1 inh | inhibition, % at 20 µM | actives 61% (n = 2,500);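 note: plate controls were DMSO with enzyme for no effect and buffer wells lacking enzyme for full effect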
MG interference: colorimetric interference in Scp-1 counter-screen. Colorimetric interference counterscreen, malachite green absorbance 630 nm. shares compounds with Scp1 inh. apparent inhibition (interference), % at 20 µM. 2,500 tested, under 10 active;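 note: compounds added after enzyme reaction finished so only phosphate colour detection is probed; plate controls were DMSO wells with completed Scp-1 reaction for no effect and substrate wells lacking enzyme for full effect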
Scp-1 Tm shift: validation of human Scp-1 inhibitors by thermal shift binding. shares compounds with Scp1 inh. Recombinant SCP1, Sypro Orange thermal shift Tm. thermal shift relative to vanadate control, % at 40 µM. actives 25% (n = 1,500). AID 540329;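 active = substances whose mean melting-temperature shift, as a percentage of the reference inhibitor's shift, reaches about 5.3%, limit read from the data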;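 note: 0% = Tm of DMSO wells and 100% = Tm with sodium orthovanadate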
An asterisk follows results filed as active; x = not tested or not shown. Compounds with a hit are over-represented: about 1.9% of the library has one in this group of screens.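 Rule for the calls, unless noted: active = inhibition of at least 30% at 20 µM; inactive = the rest.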

SMILES | Scp1 inh | DNMT1 inh | UBC9 SUMO inh | STEP block | SUMO1-SIM PPI | LMPTP inh | Scp1 confirm | MG interference | Scp-1 Tm shift
CCCOc1ccc(CN(CCC#N)C(=S)NC(=O)c2ccccc2)cc1 | -13 | 0 | 16 | 5 | 4 | 1 | x | x | x
N#Cc1ccsc1NC(=O)COC(=O)C1=NNC(=O)CC1 | 71* | 29 | x | 0 | 38* | 62* | 49* | -11 | 5
Cc1ccc(-n2ncc3c(=O)[nH]c(SCC(=O)N4CCCC4)nc32)cc1C | -3 | 1 | 0 | -1 | 5 | -5 | x | x | x
COc1ccc(-c2noc(CN3CCN(c4ccccc4)CC3)n2)cc1 | 68* | -3 | -9 | -3 | 1 | 1 | -15 | -12 | x
CCCCC(=O)N(C)c1c(C)nc2ccc(C(=O)NCCN(C)C)cn12 | x | 2 | x | 4 | -1 | -8 | x | x | x
CCCCCC(=O)Nc1cccc(C2=NOC3(C2)C[C@@H](C(N)=O)N(C(=O)c2ccc(Cl)cc2)C3)c1 (stereo partly drawn) | 66* | 1 | -30 | -1 | 0 | 0 | -14 | -16 | x
C/C(=N\NC(=O)c1ccccc1O)c1ccc(NC(=O)c2ccccc2)cc1 | 67* | 1 | 15 | 36 | -7 | 11 | 69* | -8 | 3
CCOC(=O)N1CCC(NC(=O)c2cccc3c2C(=O)N(c2ccc(OC)cc2)C3)CC1 | 52* | 30 | 6 | 4 | 8 | 3 | 49* | -10 | 3
COc1ccc(Cl)c2sc(N(CCN(C)C)C(=O)C3=COCCO3)nc12 | 91* | 0 | x | 0 | -1 | 0 | -13 | -12 | x
Cc1nn(CCC(=O)O)c2nc(-c3cccnc3)cc(C(F)(F)F)c12 | 1 | 4 | 28 | 6 | 1 | 0 | x | x | x
C[C@@H](c1ccccc1)N1C[C@H](COCc2ccccc2)Oc2cc(N3CC[C@@H](O)C3)ccc2S1(=O)=O | x | x | x | x | -2 | 3 | x | x | x
CCOC(=O)c1nc2sc3c(c2c(=O)[nH]1)CCCC3 | 6 | 2 | 14 | 4 | 0 | 1 | x | x | x
O=C(C[n+]1ccc(C(=O)c2ccccc2)cc1)Nc1ccccc1OC(F)F | 83* | -2 | x | -1 | -46 | -2 | -3 | 0 | x
CCOCCCNC(=O)Cn1cc2c(n1)CCCC2 | 75* | -2 | -8 | -1 | -3 | 0 | -4 | -5 | x
COc1cc(/C=N\NC(=O)CNC(=O)C2COc3ccccc3O2)ccc1O (stereo not drawn) | -1 | 9 | -7 | -1 | -3 | -1 | x | x | x
C[C@H](CO)N1C[C@H](C)[C@@H](CN(C)S(=O)(=O)c2ccccc2)Oc2ccc(NC(=O)C3CC3)cc2C1=O | 62* | 6 | x | 1 | -4 | -2 | 0 | -19 | x
CCn1c(SCC(=O)Nc2oc(C)c3c(C)n[nH]c(=O)c23)nc2sc(C)c(C)c2c1=O | 66* | 0 | x | 1 | -6 | -15 | -19 | -13 | x
O=C(NNS(=O)(=O)c1ccc(Cl)cc1)c1cccc(S(=O)(=O)N2CCOCC2)c1 | -2 | 5 | 27 | -2 | 4 | 0 | x | x | x
CC(C)CN(C(=O)c1ccc(C(F)(F)F)cc1)c1c(N)n(CC(C)C)c(=O)[nH]c1=O | 1 | 2 | 10 | -2 | 2 | 0 | x | x | x
CCCn1cnc2c(sc3nc4c(cc32)CSC(C)(C)C4)c1=O | 23 | -2 | 5 | -2 | 2 | -1 | x | x | x
Cn1c(=O)c2nc(-c3ccc(Cl)cc3Cl)oc2c2ccccc21 | 73* | 34 | -5 | 16 | 10 | 89* | 19 | -23 | x
COc1ccc(CNC(=O)CSc2nnc3c(n2)[nH]c2ccc(OC)cc23)cc1 | 65* | 12 | 28 | 7 | 3 | 5 | 70* | -9 | -3
COc1ccc(CNC(=O)CSc2nnc3c(n2)[nH]c2ccc(F)cc23)cc1 | 62* | 23 | 25 | 17 | 4 | 12 | 31* | -12 | -2
Cc1ccc(C(=O)Oc2cccc(NC(=O)c3ccco3)c2)cc1S(=O)(=O)N1CCC(C)CC1 | 54* | -6 | 16 | 0 | 0 | 3 | -10 | -14 | x
O=C(CSc1nc(-c2ccccc2)nc2ccc(F)cc12)Nc1cccc(C(=O)O)c1 | 67* | 0 | 19 | 8 | -7 | 63* | 60* | -9 | -6
SMILES | Scp1 inh | DNMT1 inh | UBC9 SUMO inh | STEP block | SUMO1-SIM PPI | LMPTP inh | Scp1 confirm | MG interference | Scp-1 Tm shift
COc1ccc(/C=C/C(=O)OCC(=O)NCC2CCCO2)cc1 (stereo not drawn) | 3 | 0 | 4 | 1 | -9 | 0 | x | x | x
O=C(CCN1C(=O)/C(=C/c2ccc(Cl)cc2)SC1=S)Nc1cccc(C(=O)O)c1 | 89* | 0 | 22 | 10 | -7 | 1 | 66* | -3 | 9.7*
CCCCN(CCCC)CCNC(=O)c1cn(CC)c2ccc(S(=O)(=O)N3CCc4ccccc4C3)cc2c1=O | 7 | -8 | -1 | 1 | -1 | 11 | x | x | x
COc1cc([N+](=O)[O-])cc(/C=N/NC(=O)CSc2ccccn2)c1O | -12 | -4 | 2 | 0 | -47 | 1 | x | x | x
COc1ccc(Oc2coc3c(CN(C)C)c(O)ccc3c2=O)cc1 | -9 | -5 | 33 | -1 | -5 | 0 | x | x | x
O=C(CCCCCNC(=O)c1ccccc1Cl)N/N=C/c1ccco1 | 15 | 10 | 4 | -3 | -5 | 0 | x | x | x
O=C(Cc1nnc(NC(=O)c2ccccc2)s1)N/N=C/c1ccc(O)cc1 | 62* | -8 | 10 | 26 | -13 | 9 | 49* | -8 | 5
CC(=O)Nc1ccc(-c2nnc(SCC(=O)n3c4c(c5ccccc53)CCCC4)n2C)cc1 | 84* | 1 | -8 | 4 | 0 | 0 | 8 | 3 | x
Oc1ccc(C[C@H]2CNC(=S)N2CC2CCCN2C[C@H](Cc2ccc(O)cc2)N2C[C@H](Cc3ccccc3)N(CC3CCCCC3)C2=S)cc1 (stereo partly drawn) | 50* | -19 | x | 0 | 3 | 6 | 9 | 9 | x
Cc1cccc(-c2noc(CCC(=O)N3CCN(c4cc(C)ccc4C)CC3)n2)c1 | 4 | 0 | x | 2 | 3 | 6 | x | x | x
Cc1ccc(-n2nc3c(=O)n(CC(=O)NCc4ccccn4)nc(C)c3c2C)cc1 | -7 | 0 | 2 | -2 | 2 | -1 | x | x | x
